Tests used:
[1] = test system: Cellular tumor antigen p53 (Homo sapiens), P04637 [Y220C]; experiment: Activation of p53 Y220C mutant in human NUGC3 cells assessed as change in NF1 mRNA level at 60 uM after 18 hrs by RT-PCR method relative to control; format: cell-based
How it was run: (§1)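 p53 signalling qPCR array covering 84 p53 pathway genes. Cells were exposed for 18 h, and compound and control wells both held 0.5% DMSO. Total RNA was extracted and purified. Fold-changes were calculated by the ΔΔCt method against the untreated sample, with β2-microglobulin (B2M) as the housekeeping gene. Each cell line was run in two independent biological replicates.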

[2] = target: T1, Cellular tumor antigen p53 (Homo sapiens, UniProt P04637); experiment: Activation of p53 in human NUGC4 cells assessed as change in BTG2 mRNA level at 60 uM after 18 hrs by RT-PCR method relative to control; format: cell-based; settings: read-out: FC
How it was run: (§2)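 p53 signaling qPCR array of 84 p53-pathway genes. Cells were treated in 6-well plates for 18 h with 0.5% DMSO in compound and control samples. Total RNA was extracted and fold-changes were obtained by the ΔΔCt method against untreated control, with β2-microglobulin (B2M) as housekeeping gene. Two independent biological replicates per cell line.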

[3] = test system: Cellular tumor antigen p53 (Homo sapiens), P04637 [Y220C]; experiment: Activation of p53 Y220C mutant in human NUGC3 cells assessed as change in KAT2B mRNA level at 60 uM after 18 hrs by RT-PCR method relative to control; format: cell-based; how it was run: as §1
[4] = test system: Cellular tumor antigen p53 (Homo sapiens), P04637 [Y220C]; experiment: Activation of p53 Y220C mutant in human NUGC3 cells assessed as change in CDKN1A mRNA level at 60 uM after 18 hrs by RT-PCR method relative to control; format: cell-based
How it was run: (§3)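 p53 signalling qPCR array covering 84 genes. Cells were exposed for 18 h, with 0.5% DMSO in both compound and control samples. Total RNA was extracted and purified. Fold-changes were calculated by ΔΔCt using β2-microglobulin (B2M) as the housekeeping gene. Two independent biological replicates were run per cell line.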

[5] = test system: Cellular tumor antigen p53 (Homo sapiens), P04637 [Y220C]; experiment: Activation of p53 Y220C mutant in human NUGC3 cells assessed as change in TP63 mRNA level at 60 uM after 18 hrs by RT-PCR method relative to control; format: cell-based; how it was run: as §1
[6] = target: T1, Cellular tumor antigen p53; experiment: Activation of p53 in human NUGC4 cells assessed as change in TNF mRNA level at 60 uM after 18 hrs by RT-PCR method relative to control; format: cell-based; settings: read-out: FC
[7] = test system: Cellular tumor antigen p53 (Homo sapiens), P04637 [Y220C]; experiment: Activation of p53 Y220C mutant in human NUGC3 cells assessed as change in TRAF2 mRNA level at 60 uM after 18 hrs by RT-PCR method relative to control; format: cell-based; how it was run: as §1
[8] = test system: Cellular tumor antigen p53 (Homo sapiens), P04637 [Y220C]; experiment: Activation of p53 Y220C mutant in human NUGC3 cells assessed as change in TNF mRNA level at 60 uM after 18 hrs by RT-PCR method relative to control; format: cell-based; how it was run: as §1
[9] = target: T1, Cellular tumor antigen p53; experiment: Activation of p53 in human NUGC4 cells assessed as change in CASP9 mRNA level at 60 uM after 18 hrs by RT-PCR method relative to control; format: cell-based; settings: read-out: FC; how it was run: as §2
[10] = test system: Cellular tumor antigen p53 (Homo sapiens), P04637 [Y220C]; experiment: Activation of p53 Y220C mutant in human NUGC3 cells assessed as change in WT1 mRNA level at 60 uM after 18 hrs by RT-PCR method relative to control; format: cell-based; how it was run: as §1
[11] = target: T1, Cellular tumor antigen p53; experiment: Activation of p53 in human NUGC4 cells assessed as change in BAI1 mRNA level at 60 uM after 18 hrs by RT-PCR method relative to control; format: cell-based; settings: read-out: FC; how it was run: as §1
[12] = target: T1, Cellular tumor antigen p53; experiment: Activation of p53 in human NUGC4 cells assessed as change in NFKB1 mRNA level at 60 uM after 18 hrs by RT-PCR method relative to control; format: cell-based; settings: read-out: FC
How it was run: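 p53-signalling qPCR array (84 pathway genes): cells treated 18 h in 0.5% DMSO, with DMSO-matched controls. Total RNA was extracted and fold-change quantified by the ΔΔCt method with β2-microglobulin (B2M) as housekeeping gene, normalized to the untreated sample. Two independent biological replicates per cell line.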

[13] = test system: Cellular tumor antigen p53 (Homo sapiens), P04637 [Y220C]; experiment: Activation of p53 Y220C mutant in human NUGC3 cells assessed as change in IGF1R mRNA level at 60 uM after 18 hrs by RT-PCR method relative to control; format: cell-based; how it was run: as §3
[14] = target: T1, Cellular tumor antigen p53; experiment: Activation of p53 in human NUGC4 cells assessed as change in SESN2 mRNA level at 60 uM after 18 hrs by RT-PCR method relative to control; format: cell-based; settings: read-out: FC
[15] = target: T1, Cellular tumor antigen p53; experiment: Activation of p53 in human NUGC4 cells assessed as change in CDC25C mRNA level at 60 uM after 18 hrs by RT-PCR method relative to control; format: cell-based; settings: read-out: FC; how it was run: as §2
[16] = test system: Cellular tumor antigen p53 (Homo sapiens), P04637 [Y220C]; experiment: Activation of p53 Y220C mutant in human NUGC3 cells assessed as change in TP53BP2 mRNA level at 60 uM after 18 hrs by RT-PCR method relative to control; format: cell-based; how it was run: as §1
[17] = target: T1, Cellular tumor antigen p53; experiment: Activation of p53 in human NUGC4 cells assessed as change in KAT2B mRNA level at 60 uM after 18 hrs by RT-PCR method relative to control; format: cell-based; settings: read-out: FC; how it was run: as §2
[18] = target: T1, Cellular tumor antigen p53; experiment: Activation of p53 in human NUGC4 cells assessed as change in CHEK1 mRNA level at 60 uM after 18 hrs by RT-PCR method relative to control; format: cell-based; settings: read-out: FC; how it was run: as §2
[19] = test system: Cellular tumor antigen p53 (Homo sapiens), P04637 [Y220C]; experiment: Activation of p53 Y220C mutant in human NUGC3 cells assessed as change in SIRT1 mRNA level at 60 uM after 18 hrs by RT-PCR method relative to control; format: cell-based; how it was run: as §1
[20] = test system: Cellular tumor antigen p53 (Homo sapiens), P04637 [Y220C]; experiment: Activation of p53 Y220C mutant in human NUGC3 cells assessed as change in HK2 mRNA level at 60 uM after 18 hrs by RT-PCR method relative to control; format: cell-based; how it was run: as §3
[21] = test system: SW1088; experiment: Antiproliferative activity against human SW1088 cells harboring p53 R273C mutant assessed as cell viability at <40 uM after 72 hrs by CellTiter-Glo assay relative to control
[22] = target: T1, Cellular tumor antigen p53; experiment: Activation of p53 in human NUGC4 cells assessed as change in APAF1 mRNA level at 60 uM after 18 hrs by RT-PCR method relative to control; format: cell-based; settings: read-out: FC; how it was run: as §1
[23] = test system: Cellular tumor antigen p53 (Homo sapiens), P04637 [Y220C]; experiment: Activation of p53 Y220C mutant in human NUGC3 cells assessed as change in EGR1 mRNA level at 60 uM after 18 hrs by RT-PCR method relative to control; format: cell-based; how it was run: as §3
[24] = target: T1, Cellular tumor antigen p53; experiment: Activation of p53 in human NUGC4 cells assessed as change in PRC1 mRNA level at 60 uM after 18 hrs by RT-PCR method relative to control; format: cell-based; settings: read-out: FC
[25] = target: T1, Cellular tumor antigen p53; experiment: Activation of p53 in human NUGC4 cells assessed as change in S1AH1 mRNA level at 60 uM after 18 hrs by RT-PCR method relative to control; format: cell-based; settings: read-out: FC
[26] = target: T1, Cellular tumor antigen p53; experiment: Activation of p53 in human NUGC4 cells assessed as change in TP53BP2 mRNA level at 60 uM after 18 hrs by RT-PCR method relative to control; format: cell-based; settings: read-out: FC
[27] = target: T1, Cellular tumor antigen p53; experiment: Activation of p53 in human NUGC4 cells assessed as change in TP53AIP1 mRNA level at 60 uM after 18 hrs by RT-PCR method relative to control; format: cell-based; settings: read-out: FC

fold change (FC) [1]: 1.4 | fold induction at 60 µM [2]: 0.6 | fold change (FC) [3]: 0.8 | fold change (FC) [4]: 3.1 | fold change (FC) [5]: 1.5 | fold induction at 60 µM [6]: 1.1 | fold change (FC) [7]: 1.4 | fold change (FC) [8]: 5.6 | fold induction at 60 µM [9]: 1 | fold change (FC) [10]: 1.5 | fold induction at 60 µM [11]: 2.9 | fold induction at 60 µM [12]: 0.8 | fold change (FC) [13]: 1.8 | fold induction at 60 µM [14]: 1.3 | fold induction at 60 µM [15]: 0.9 | fold change (FC) [16]: 1.8 | fold induction at 60 µM [17]: 1 | fold induction at 60 µM [18]: 0.7 | fold change (FC) [19]: 1.7 | fold change (FC) [20]: 1.7 | fold induction at 60 µM [22]: 1 | fold change (FC) [23]: 1 | fold induction at 60 µM [24]: 0.8 | fold induction at 60 µM [25]: 1.2 | fold induction at 60 µM [26]: 0.9 | fold induction at 60 µM [27]: 1
SMILES: CCNC(=O)c1c(O)c(I)c(-n2cccc2)c2sc(N(CC)CC)nc12
Activity [21]: >80%

From ChEMBL document CHEMBL4152234, “Aminobenzothiazole derivatives stabilize the thermolabile p53 cancer mutant Y220C and show anticancer activity in p53-Y220C cell lines” (Eur J Med Chem, 2018)
